Values after ≈ are worked out from the molar mass of the structure shown.
Experiments:
[1] = test system: Mycobacterium tuberculosis; assay: Antimycobacterial activity against Mycobacterium tuberculosis H37Ra at 100 ug/mL by microplate Alamar blue assay; format: functional
How it was run: (§1)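 MABA with M. bovis BCG, M. tuberculosis H37Ra or M. avium ATCC 25291. DMSO stocks (10 mg/mL) diluted in 7H9GC; final inoculum 2.5 × 10⁵ CFU/mL. Incubated 6 days, then alamar blue plus Tween 80 added and read by fluorescence after about 24 h. […]. Tested in triplicate at 100, 50, 10 and 1 µg/mL; two experiments, mean reported.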

[2] = test system: Mycobacterium tuberculosis; assay: Antimycobacterial activity against Mycobacterium tuberculosis H37Ra at 50 ug/mL by microplate Alamar blue assay; format: functional; how it was run: as §1
[3] = test system: Mycobacterium tuberculosis; assay: Antimycobacterial activity against Mycobacterium tuberculosis H37Ra at 10 ug/mL by microplate Alamar blue assay; format: functional; how it was run: as §1
[4] = test system: Mycobacterium tuberculosis; assay: Antimycobacterial activity against Mycobacterium tuberculosis H37Ra at 1ug/mL by microplate Alamar blue assay; format: functional; how it was run: as §1
[5] = test system: Mycobacterium tuberculosis; assay: Antimycobacterial activity against Mycobacterium tuberculosis H37Ra by microplate Alamar blue assay; format: functional
How it was run: (§2)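 Same alamar blue microplate setup (7H9GC, 2.5 × 10⁵ CFU/mL, 6 days, then dye read after about 24 h), using 2-fold compound dilutions. MIC90 is the lowest concentration giving about 90% inhibition relative to bacteria-only wells after background subtraction. Visual MIC is the lowest concentration preventing the blue-to-pink change.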

[6] = test system: Mycobacterium avium; assay: Antimycobacterial activity against Mycobacterium avium ATCC 25291 at 100 ug/mL by microplate Alamar blue assay; format: functional; how it was run: as §1
[7] = test system: Mycobacterium avium; assay: Antimycobacterial activity against Mycobacterium avium ATCC 25291 at 50 ug/mL by microplate Alamar blue assay; format: functional; how it was run: as §1
[8] = test system: Mycobacterium avium; assay: Antimycobacterial activity against Mycobacterium avium ATCC 25291 by microplate Alamar blue assay; format: functional; how it was run: as §2
[9] = test system: Escherichia coli; assay: Antibacterial activity against Escherichia coli ATCC 25922 after 16 to 20 hrs by broth microdilution method; format: functional; settings: for MIC: Escherichia coli, ATCC 25922
How it was run: (§3)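 Broth microdilution MIC. Exponentially growing bacteria diluted in sterile liquid medium to a final inoculum of 1 × 10⁴ CFU/mL. Cultured with compound dilutions for 16-20 h; compounds tested at 100, 50, 10 and 1 µg/mL. MIC taken as the concentration giving 100% inhibition of bacterial growth.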

[10] = test system: Klebsiella aerogenes; assay: Antibacterial activity against Enterobacter aerogenes after 16 to 20 hrs by broth microdilution method; format: functional; settings: for MIC: Klebsiella aerogenes; how it was run: as §3
[11] = test system: Proteus vulgaris; assay: Antibacterial activity against Proteus vulgaris ATCC 49132 after 16 to 20 hrs by broth microdilution method; format: functional; how it was run: as §3
[12] = test system: Pseudomonas aeruginosa; assay: Antibacterial activity against Pseudomonas aeruginosa […] after 16 to 20 hrs by broth microdilution method; format: functional; settings: for MIC: Pseudomonas aeruginosa, ATCC 13048; how it was run: as §3
[13] = test system: Salmonella typhimurium; assay: Antibacterial activity against Salmonella Typhimurium after 16 to 20 hrs by broth microdilution method; format: functional, Salmonella enterica subsp. enterica serovar Typhimurium; settings: for MIC: Salmonella enterica; how it was run: as §3
[14] = test system: Staphylococcus epidermidis; assay: Antibacterial activity against Staphylococcus epidermidis ATCC 14990 after 16 to 20 hrs by broth microdilution method; format: functional; settings: for MIC: Staphylococcus epidermidis, ATCC 14990; how it was run: as §3
[15] = test system: Staphylococcus aureus; assay: Antibacterial activity against Staphylococcus aureus ATCC 25923 after 16 to 20 hrs by broth microdilution method; format: functional; settings: for MIC: Staphylococcus aureus, ATCC 25923; how it was run: as §3
[16] = test system: Bacillus subtilis; assay: Antibacterial activity against Bacillus subtilis ATCC 6633 after 16 to 20 hrs by broth microdilution method; format: functional; settings: for MIC: Bacillus subtilis, ATCC 6633; how it was run: as §3
[17] = test system: Listeria monocytogenes; assay: Antibacterial activity Listeria monocytogenes ATCC 15313 after 16 to 20 hrs by broth microdilution method; format: functional; settings: for MIC: Listeria monocytogenes, ATCC 15313; how it was run: as §3
[18] = test system: Streptococcus pyogenes; assay: Antibacterial activity Streptococcus pyogenes ATCC 19615 after 16 to 20 hrs by broth microdilution method; format: functional; settings: for MIC: Streptococcus pyogenes, ATCC 19615; how it was run: as §3
[19] = test system: Streptococcus pneumoniae; assay: Antibacterial activity Streptococcus pneumoniae ATCC 49619 after 16 to 20 hrs by broth microdilution method; format: functional; settings: for MIC: Streptococcus pneumoniae, ATCC 49619; how it was run: as §3
[20] = test system: Enterococcus faecalis; assay: Antibacterial activity Enterococcus faecalis ATCC 29212 after 16 to 20 hrs by broth microdilution method; format: functional; settings: for MIC: Enterococcus faecalis, ATCC 29212; how it was run: as §3
[21] = test system: Vero; assay: Toxicity against Vero cells after 3 days by MTT test; format: cell-based; settings: chlorocebus sabaeus, 72 h
How it was run: (§4)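 MTT viability assay. Vero or HFF cells seeded at 2.5 × 10⁵ cells/well and left to attach 6-8 h. Exposed to compound at 100, 50, 25, 12.5, 6.3 and 1.5 µg/mL for 3 days at 37 °C, with a DMSO control. MTT added for 4 h, then solubilized overnight; absorbance read at 560-650 nm.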

[22] = Toxicity against human foreskin fibroblast cells after 3 days by MTT test; format: cell-based; how it was run: as §4
[23] = test system: Mycobacterium avium; assay: Antimycobacterial activity against Mycobacterium avium ATCC 25291 at 2 ug/mL by microplate Alamar blue assay; format: functional
[24] = test system: Escherichia coli; assay: Antibacterial activity against Escherichia coli ATCC 25922 at 1 ug/ml after 16 to 20 hrs by broth microdilution method; format: functional
[25] = test system: Klebsiella aerogenes; assay: Antibacterial activity against Enterobacter aerogenes at 1 ug/ml after 16 to 20 hrs by broth microdilution method; format: functional
[26] = test system: Pseudomonas aeruginosa; assay: Antibacterial activity against Pseudomonas aeruginosa […] at 1 ug/ml after 16 to 20 hrs by broth microdilution method; format: functional
[27] = test system: Salmonella typhimurium; assay: Antibacterial activity against Salmonella Typhimurium at 1 ug/ml after 16 to 20 hrs by broth microdilution method; format: functional, Salmonella enterica subsp. enterica serovar Typhimurium; settings: Salmonella enterica
[28] = test system: Staphylococcus epidermidis; assay: Antibacterial activity against Staphylococcus epidermidis ATCC 14990 at 1 ug/ml after 16 to 20 hrs by broth microdilution method; format: functional
[29] = test system: Staphylococcus aureus; assay: Antibacterial activity against Staphylococcus aureus ATCC 25923 at 1 ug/ml after 16 to 20 hrs by broth microdilution method; format: functional
[30] = test system: Bacillus subtilis; assay: Antibacterial activity against Bacillus subtilis ATCC 6633 at 1 ug/ml after 16 to 20 hrs by broth microdilution method; format: functional
[31] = test system: Listeria monocytogenes; assay: Antibacterial activity Listeria monocytogenes ATCC 15313 at 1 ug/ml after 16 to 20 hrs by broth microdilution method; format: functional
[32] = test system: Streptococcus pyogenes; assay: Antibacterial activity Streptococcus pyogenes ATCC 19615 at 1 ug/ml after 16 to 20 hrs by broth microdilution method; format: functional

SMILES | inhibition at 100 µg/mL [1] | inhibition at 50 µg/mL [2] | inhibition at 10 µg/mL [3] | inhibition at 1 µg/mL [4] | MIC90 [5] | inhibition at 100 µg/mL [6] | inhibition at 50 µg/mL [7] | MIC90 [8] | MIC [9] | MIC [10] | MIC [11] | MIC [12] | MIC [13] | Inhibition [14] | MIC [14] | Inhibition [15] | Inhibition [17] | Inhibition [18] | CC10 [21] | CC50 at 72 h [22] | further results
CCCCCCCCCCC#Cc1cn([C@@H]2O[C@H](CO)[C@@H](O)[C@H]2F)c(=O)[nH]c1=O | 100% | 100% | 100% | 70% | 1 µg/mL (≈ 2.44 µM) | 100% | 50% | 50 µg/mL (≈ 122 µM) | > 100 µg/mL | > 100 µg/mL | > 100 µg/mL | > 100 µg/mL | > 100 µg/mL | 100% | 100 µg/mL (≈ 244 µM) | 100% | 100% | 100% | > 100 µg/mL | > 100 µg/mL | MIC [15]: 100 µg/mL (≈ 244 µM); MIC [16]: > 100 µg/mL; MIC [17]: 100 µg/mL (≈ 244 µM); MIC [18]: 100 µg/mL (≈ 244 µM); Inhibition [19]: 100%; MIC [19]: 100 µg/mL (≈ 244 µM); Inhibition [20]: 100%; MIC [20]: 100 µg/mL (≈ 244 µM)
CCCCCCCCCCC#Cc1cn([C@@H]2O[C@H](CO)[C@@H](O)[C@@H]2O)c(=O)[nH]c1=O | 100% | 100% | 100% | 75% | 1 µg/mL (≈ 2.45 µM) | 100% | 55% | 50 µg/mL (≈ 122 µM) |  |  |  |  |  |  |  |  |  |  | > 100 µg/mL | > 100 µg/mL | 
CC[C@H]1OC(=O)[C@H](C)[C@@H](O[C@H]2C[C@@](C)(OC)[C@@H](O)[C@H](C)O2)[C@H](C)[C@@H](O[C@@H]2O[C@H](C)C[C@H](N(C)C)[C@H]2O)[C@](C)(OC)C[C@@H](C)C(=O)[C@H](C)[C@@H](O)[C@]1(C)O [CLARITHROMYCIN] |  |  |  |  |  |  |  | 2 µg/mL (≈ 2.67 µM) |  |  |  |  |  |  |  |  |  |  |  |  | inhibition at 2 µg/mL [23]: 95%
CCCCCCCCCCCC#Cc1cn([C@@H]2O[C@H](CO)[C@@H](O)[C@H]2F)c(=O)[nH]c1=O | 100% | 100% | 100% | 90% | 1 µg/mL (≈ 2.36 µM) | 100% | 50% | 50 µg/mL (≈ 118 µM) | > 100 µg/mL | > 100 µg/mL | > 100 µg/mL | > 100 µg/mL | > 100 µg/mL | 100% | 100 µg/mL (≈ 236 µM) | 100% | 100% | 100% | > 100 µg/mL | > 100 µg/mL | MIC [15]: 100 µg/mL (≈ 236 µM); MIC [16]: > 100 µg/mL; MIC [17]: 100 µg/mL (≈ 236 µM); MIC [18]: 100 µg/mL (≈ 236 µM); Inhibition [19]: 100%; MIC [19]: 100 µg/mL (≈ 236 µM); Inhibition [20]: 100%; MIC [20]: 100 µg/mL (≈ 236 µM)
CCCCCCCCC#Cc1cn([C@@H]2O[C@H](CO)[C@@H](O)[C@H]2F)c(=O)[nH]c1=O | 100% | 100% | 50% | 25% | 50 µg/mL (≈ 131 µM) | 50% |  |  | > 100 µg/mL | > 100 µg/mL | > 100 µg/mL | > 100 µg/mL | > 100 µg/mL | 100% | 100 µg/mL (≈ 261 µM) | 100% | 100% | 100% | > 100 µg/mL | > 100 µg/mL | MIC [15]: 100 µg/mL (≈ 261 µM); MIC [16]: > 100 µg/mL; MIC [17]: 100 µg/mL (≈ 261 µM); MIC [18]: 100 µg/mL (≈ 261 µM); Inhibition [19]: 100%; MIC [19]: 100 µg/mL (≈ 261 µM); Inhibition [20]: 100%; MIC [20]: 100 µg/mL (≈ 261 µM)
CO[C@H]1/C=C/O[C@@]2(C)Oc3c(C)c(O)c4c(O)c(c(/C=N/N5CCN(C)CC5)c(O)c4c3C2=O)NC(=O)/C(C)=C\C=C\[C@H](C)[C@H](O)[C@@H](C)[C@@H](O)[C@@H](C)[C@H](OC(C)=O)[C@@H]1C [RIFAMPIN] |  |  |  |  | 0.5 µg/mL (≈ 0.608 µM) |  |  | 2 µg/mL (≈ 2.43 µM) | 100 µg/mL (≈ 122 µM) | > 100 µg/mL | > 100 µg/mL | > 100 µg/mL | > 100 µg/mL | 100% |  | 100% | 100% | 100% |  |  | inhibition at 2 µg/mL [23]: 90%; Inhibition [9]: 100%; Inhibition [10]: 100%; Inhibition [12]: 100%; Inhibition [13]: 100%; Inhibition [16]: 100%; inhibition at 1 µg/mL [24]: 100%; inhibition at 1 µg/mL [25]: 100%; inhibition at 1 µg/mL [26]: 100%; inhibition at 1 µg/mL [27]: 100%; inhibition at 1 µg/mL [28]: 100%; inhibition at 1 µg/mL [29]: 100%; inhibition at 1 µg/mL [30]: 100%; inhibition at 1 µg/mL [31]: 100%; inhibition at 1 µg/mL [32]: 100%
